ChEMBL document CHEMBL4610085, “Boholamide A, an APD-Class, Hypoxia-Selective Cyclodepsipeptide” (J Nat Prod, 2020)
The source made the active and inactive calls. No cut-off for these calls is given here.

Key:
[1] = test system: U-87 MG; experiment: Cytotoxicity against human U87MG cells assessed as reduction in cell viability after 48 hrs under hypoxia condition by MTT assay; type: functional, cell-based, U-87MG ATCC
Summary of the method: (§1)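 U87MG in DMEM with 10% FBS, 2 mM L-glutamine, penicillin/streptomycin; seeded 10,000 cells/well, 24 h at 37 °C, then exposed to compound at varying concentrations for 48 h at 37 °C either in a CO₂ incubator (normoxia) or a hypoxic chamber. MTT (0.5 mg/mL in PBS) added 2 h, DMSO solubilisation, absorbance 570 nm; IC50 by curve fitting; triplicate biological replicates.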

[2] = test system: U-87 MG; experiment: Cytotoxicity against human U87MG cells assessed as reduction in cell viability after 48 hrs under normoxia condition by MTT assay; type: functional, cell-based, U-87MG ATCC; summary of the method: as §1
[3] = test system: U-87 MG; experiment: Selectivity index, ratio of IC50 for cytotoxicity against human U87MG cells under normoxia condition to IC50 for cytotoxicity against human U87MG cells under hypoxia condition incubated for 48 hrs by MTT assay; type: functional, U-87MG ATCC
[4] = test system: A549; experiment: Cytotoxicity against human A549 cells assessed as reduction in cell viability after 48 hrs by MTT assay; type: functional, cell-based; details: A549, 48 h
Summary of the method: (§2)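 Cells seeded at 10,000/well, left 24 h at 37 °C, then exposed to a range of concentrations for 48 h at 37 °C, either in a CO2 incubator (normoxia) or in a hypoxic chamber. MTT (0.5 mg/mL in PBS) was added for 2 h, DMSO was added, and absorbance was read at 570 nm. IC50 was fitted from the curves. Triplicate biological replicates.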

[5] = test system: Cerebral cortex; experiment: Induction of cell death in mouse brain cortex assessed as increase in cytoplasmic Ca2+ accumulation at 1 uM by Alexa-Flour 647 Isolectin B4 staining based assay; type: functional, tissue-based
[6] = test system: DRG neuron; experiment: Irreversible induction of calcium influx in STOCK Tg(CalcaEGFP)FG104Gsat/Mmucd) mouse DRG neurons harboring CGRP-GFP assessed as increase in cytoplasmic Ca2+ pulse at 1 uM after 15 secs by […]; type: functional, cell-based
Summary of the method: (§3)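 Lumbar DRG L1–L6 from CGRP-GFP mice, dissociated with 0.25% trypsin for 20 min and triturated. Cultured ~16–24 h at 37 °C, 5% CO2, in MEM/10% FBS/HEPES/glucose, pH 7.4, then loaded with 4 μM Fura2-AM for 1 h. Ratio 340/380 nm excitation, 510 nm emission, recorded at room temperature during ~1 h pharmacology sequence. IB4 stain afterwards; cells classed by AITC, menthol, capsaicin, kM-RIIIJ, IB4 and CGRP-GFP.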

[7] = Cytotoxicity against human CH157 cells assessed as reduction in cell viability after 48 hrs by MTT assay; type: functional, cell-based
[8] = test system: DRG neuron; experiment: Induction of cell death in STOCK Tg(CalcaEGFP)FG104Gsat/Mmucd) mouse DRG neurons N15 cells harboring CGRP-GFP at 1 uM 7 secs by Alexa-Flour 647 Isolectin B4 staining based light micrographic method; type: functional; summary of the method: as §3
[9] = test system: CHO; experiment: Cytotoxicity against […] assessed as reduction in cell viability after 48 hrs by MTT assay; type: cell-based; details: Cricetulus griseus; summary of the method: as §2
[10] = Induction of calcium influx in STOCK Tg(CalcaEGFP)FG104Gsat/Mmucd) mouse DRG neurons harboring CGRP-GFP assessed as increase in cytoplasmic Ca2+ at 500 nM after 7 secs by Alexa-Flour 647 Isolectin B4 staining based assay relative to control; type: functional, DRG neuron; summary of the method: as §3
[11] = test system: Cerebral cortex; experiment: Induction of cell death in mouse brain cortex assessed as increase in cell lysis at 1 uM after 5 secs by Alexa-Flour 647 Isolectin B4 staining based assay; type: functional, tissue-based
[12] = Induction of calcium influx in STOCK Tg(CalcaEGFP)FG104Gsat/Mmucd) mouse DRG neurons harboring CGRP-GFP assessed as increase in cytoplasmic Ca2+ at 1 uM after 7 secs by Alexa-Flour 647 Isolectin B4 staining based assay relative to control; type: functional, DRG neuron; summary of the method: as §3
[13] = Induction of calcium influx in STOCK Tg(CalcaEGFP)FG104Gsat/Mmucd) mouse DRG neurons harboring CGRP-GFP assessed as increase in cytoplasmic Ca2+ in at 500 nM after 7 secs by Alexa-Flour 647 Isolectin B4 staining based assay relative to control; type: functional, DRG neuron; summary of the method: as §3
[14] = test system: Huh-7; experiment: Cytotoxicity against human HuH7 cells assessed as reduction in cell viability after 48 hrs by MTT assay; type: functional, cell-based; details: Huh-7, 48 h; summary of the method: as §2
[15] = Toxicity in TuAB zebra fish embryo at 10 to 1000 nM dosed at 6 hpf and measured after 1 day postfertilization by bright field microscopic method; type: organism-based, Danio rerio; details: zebrafish, in vivo, 24 h, 1 µM
Summary of the method: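 TuAB zebrafish embryos exposed to compound or DMSO vehicle from 6 hpf to 1 dpf at 28.5 °C, then assessed by bright-field stereomicroscope imaging.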

[16] = test system: DRG neuron; experiment: Induction of calcium influx in STOCK Tg(CalcaEGFP)FG104Gsat/Mmucd) mouse DRG neurons harboring CGRP-GFP assessed as increase in cytoplasmic Ca2+ pulse at 10 nM after 15 secs by […]; type: functional, cell-based
Summary of the method: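 DRG neurons from CGRP-GFP mice, Fura2-AM loaded, imaged as 340/380 nm ratio. Compound applied as a 15-second pulse, with concentrations down to ~10 nM tested. Neuron classes assigned by pharmacological markers and IB4/CGRP-GFP.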

Structure (SMILES)	IC50 [1] [µM]	IC50 [2] [µM]	Ratio IC50 [3]	IC50 [4] [µM]	Activity [5]	Activity [6]	IC50 [7] [µM]	Activity [8]	IC50 [9] [µM]	Activity [10] [%]	Activity [11]	Activity [12] [%]	Activity [13] [%]	IC50 [14] [µM]	Activity [15]	Activity [16]
COc1cccc2c1C(=O)c1c(O)c3c(c(O)c1C2=O)C[C@@](O)(C(=O)CO)C[C@@H]3O[C@H]1C[C@H](N)[C@H](O)[C@H](C)O1 [DOXORUBICIN]	0.98	0.45	0.45													
C=C1/C=C/C(=O)NCC(=O)N[C@@H](C(C)C)C(=O)O[C@@H]([C@H](C)C[C@@H](C)CCC)[C@H](OC)C(=O)N1	0.12	0.41	3.6	0.39	Active	Active	0.098	Active	0.39	8	Active	34	61	0.19	Non-Toxic	Active
Cn1nnc2c(C(N)=O)ncn2c1=O [TEMOZOLOMIDE]	1100	640	0.6													
